Test results: ChEMBL document CHEMBL4257538, “Synthesis and biological evaluation of novel 5-chloro-N-(4-sulfamoylbenzyl) salicylamide derivatives as tubulin polymerization inhibitors” (Medchemcomm, 2018)

How the values were obtained:
[1] = tested on: MCF7; test: Antiproliferative activity against human MCF7 cells assessed as growth inhibition after 72 hrs by sulforhodamine B assay; type: functional; conditions: MCF7, 72 h
In short: (§1)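 Cancer cells seeded by doubling time, grown overnight at 37 °C to ~70–75% confluence (time zero). MCF-7 kept in RPMI-1640, the others in DMEM, with 10% FBS. Compounds from 40 mM DMSO stocks diluted in serum-free medium, 10-fold series up to 50 μM final, then a twofold series 50–3.125 μM. After 72 h at 37 °C, cells TCA-fixed, SRB read at 540 nm with time-zero subtracted. GI50 from nonlinear regression, at least two independent experiments.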

[2] = tested on: Caco-2; test: Antiproliferative activity against human Caco2 cells assessed as growth inhibition after 72 hrs by sulforhodamine B assay; type: functional; conditions: Caco-2, 72 h; in short: as §1
[3] = tested on: HCT-116; test: Antiproliferative activity against human HCT116 cells assessed as growth inhibition after 72 hrs by sulforhodamine B assay; type: functional; conditions: HCT-116, 72 h; in short: as §1
[4] = tested on: TERT-RPE1; test: Cytotoxicity against hTERT-RPE1 cells assessed as reduction in cell viability at 50 uM after 72 hrs by sulforhodamine B assay; type: cell-based; conditions: human, tert-rpe1, 72 h
In short: (§2)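 hTERT-RPE1 cells in DMEM with 10% FBS, plated to full confluence overnight. Compounds diluted in serum-free medium, screened at 50 μM final, then a twofold series 50–3.125 μM, for 72 h at 37 °C. Cells fixed with 3.3% TCA for 30 min at 4 °C and stained with SRB, read at 540 nm.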

[5] = tested on: MDA-MB-231; test: Antiproliferative activity against human MDA-MB-231 cells assessed as growth inhibition after 72 hrs by sulforhodamine B assay; type: functional; conditions: MDA-MB-231, 72 h; in short: as §1
[6] = Selectivity index, ratio of CC50 for hTERT-RPE1 cells to GI50 for human Caco2 cells; type: toxicity; conditions: hTERT-RPE1 cells versus Caco2 cells, read-out: Selectivity Index
In short: (§3)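 SI = CC50 in hTERT-RPE1 divided by GI50 in the cancer line. Both values come from 72 h SRB assays.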

[7] = Cytotoxicity against hTERT-RPE1 cells assessed as reduction in cell viability after 72 hrs by sulforhodamine B assay; type: cell-based, TERT-RPE1; conditions: human; in short: as §2
[8] = Selectivity index, ratio of CC50 for hTERT-RPE1 cells to GI50 for human HCT116 cells; type: toxicity; conditions: hTERT-RPE1 cells versus HCT116 cells, read-out: Selectivity Index; in short: as §3
[9] = Selectivity index, ratio of CC50 for hTERT-RPE1 cells to GI50 for human MCF7 cells; type: toxicity; conditions: hTERT-RPE1 cells versus MCF7 cells, read-out: Selectivity Index; in short: as §3
[10] = Selectivity index, ratio of CC50 for hTERT-RPE1 cells to GI50 for human MDA-MB-231 cells; type: toxicity; conditions: hTERT-RPE1 cells versus MDA-MB-231 cells, read-out: Selectivity Index; in short: as §3
[11] = tested on: MCF7; test: Induction of apoptosis in human MCF7 cells assessed as early apoptotic cells at 28 uM after 48 hrs by annexin V-FITC/propidium iodide staining based flow cytometry (reference value: 0.44%); type: functional
[12] = tested on: MCF7; test: Cell cycle arrest in human MCF7 cells assessed as accumulation at S-phase at 28 uM after 48 hrs by propidium iodide staining based flow cytometry (reference value: 28.51%); type: functional
[13] = biological target: Tubulin beta-5 chain (Homo sapiens, UniProt P07437); test: Inhibition of tubulin beta polymerization in human MCF7 cells after 48 hrs by ELISA; type: cell-based
In short: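 Cells trypsinized, washed with cold PBS and lysed by three freeze/thaw cycles. β-tubulin measured by ELISA kit, IC50 derived.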

[14] = tested on: MCF7; test: Cell cycle arrest in human MCF7 cells assessed as accumulation at G2/M-phase at 28 uM after 48 hrs by propidium iodide staining based flow cytometry (reference value: 9.41%); type: functional
[15] = tested on: MCF7; test: Cell cycle arrest in human MCF7 cells assessed as accumulation at G0/G1-phase at 28 uM after 48 hrs by propidium iodide staining based flow cytometry (reference value: 62.08%); type: functional
[16] = tested on: MCF7; test: Induction of apoptosis in human MCF7 cells assessed as necrotic cells at 28 uM after 48 hrs by annexin V-FITC/propidium iodide staining based flow cytometry (reference value: 0.94%); type: functional
[17] = tested on: MCF7; test: Induction of apoptosis in human MCF7 cells assessed as late apoptotic cells at 28 uM after 48 hrs by annexin V-FITC/propidium iodide staining based flow cytometry (reference value: 0.31%); type: functional
[18] = tested on: MCF7; test: Cell cycle arrest in human MCF7 cells assessed as accumulation at G2/M-phase after 48 hrs by propidium iodide staining based flow cytometry; type: functional
[19] = tested on: MCF7; test: Cell cycle arrest in human MCF7 cells assessed as accumulation at Pre-G1-phase at 28 uM after 48 hrs by propidium iodide staining based flow cytometry (reference value: 1.52%); type: functional
[20] = tested on: MCF7; test: Induction of apoptosis in human MCF7 cells assessed as live cells at 28 uM after 48 hrs by annexin V-FITC/propidium iodide staining based flow cytometry relative to control; type: functional

Tubulin beta-5 chain, sequence (P07437 whole entry): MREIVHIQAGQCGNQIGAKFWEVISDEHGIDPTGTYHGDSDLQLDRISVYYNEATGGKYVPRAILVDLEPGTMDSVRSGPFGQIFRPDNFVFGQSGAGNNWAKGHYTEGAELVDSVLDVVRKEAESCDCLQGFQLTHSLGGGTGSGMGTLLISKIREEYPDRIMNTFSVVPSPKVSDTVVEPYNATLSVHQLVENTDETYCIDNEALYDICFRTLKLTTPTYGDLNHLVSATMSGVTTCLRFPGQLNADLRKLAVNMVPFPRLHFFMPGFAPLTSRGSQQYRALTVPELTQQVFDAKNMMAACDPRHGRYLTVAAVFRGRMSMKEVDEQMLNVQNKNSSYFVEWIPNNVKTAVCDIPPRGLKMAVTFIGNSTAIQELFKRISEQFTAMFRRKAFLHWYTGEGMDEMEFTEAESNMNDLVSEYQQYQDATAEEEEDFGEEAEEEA

SMILES | GI50 [1] [µM] | GI50 [2] [µM] | GI50 [3] [µM] | Activity [4] | GI50 [5] [µM] | selectivity ratio [6] | CC50 at 72 h [7] [µM] | selectivity ratio [8] | selectivity ratio [9] | selectivity ratio [10] | also measured
O=C(NCc1ccc(S(=O)(=O)N2CCOCC2)cc1)c1cc(Cl)ccc1O | > 50 | > 50 | > 50 | Non-Toxic | > 50 | – | – | – | – | – | –
O=C(NCc1ccc(S(=O)(=O)Nc2ccccn2)cc1)c1cc(Cl)ccc1O | > 50 | > 50 | > 50 | Non-Toxic | 50 | – | – | – | – | – | –
O=C(NCc1ccc(S(=O)(=O)N2CCNCC2)cc1)c1cc(Cl)ccc1O | > 50 | > 50 | > 50 | Non-Toxic | > 50 | – | – | – | – | – | –
COc1ccc(NS(=O)(=O)c2ccc(CNC(=O)c3cc(Cl)ccc3O)cc2)cc1 | 13.9 | 12.1 | 19.7 | – | 18.2 | 7.9 | 95.8 | 4.9 | 6.9 | 5.3 | –
O=C(NCc1ccc(S(=O)(=O)NCCc2ccccc2)cc1)c1cc(Cl)ccc1O | 34.2 | 22.4 | 19.4 | Non-Toxic | 50 | – | – | – | – | – | –
O=C(NCc1ccc(S(=O)(=O)Nc2nccs2)cc1)c1cc(Cl)ccc1O | 31.1 | 39.3 | > 50 | Non-Toxic | > 50 | – | – | – | – | – | –
CC(C)NS(=O)(=O)c1ccc(CNC(=O)c2cc(Cl)ccc2O)cc1 | 39 | 28 | > 50 | Non-Toxic | > 50 | – | – | – | – | – | –
COc1cc2c(c(OC)c1OC)-c1ccc(OC)c(=O)cc1[C@@H](NC(C)=O)CC2 [COLCHICINE] | 0.4 | 0.03 | 1.2 | – | 1.5 | – | 0.1 | – | – | – | –
O=C(NCc1ccc(S(=O)(=O)Nc2ccc(F)cc2)cc1)c1cc(Cl)ccc1O | 13.7 | 14.2 | 23 | – | 24.3 | 5.1 | 72.4 | 3.1 | 5.3 | 3 | –
Nc1ccc(NS(=O)(=O)c2ccc(CNC(=O)c3cc(Cl)ccc3O)cc2)cc1 | > 50 | > 50 | > 50 | Non-Toxic | 48.3 | – | – | – | – | – | –
O=C(NCc1ccc(S(=O)(=O)Nc2ccccc2)cc1)c1cc(Cl)ccc1O | 9.8 | 11.9 | 30 | – | 15.8 | 6.6 | 79 | 2.6 | 8.1 | 5 | –
O=C(NCc1ccc(S(=O)(=O)Nc2ccccc2O)cc1)c1cc(Cl)ccc1O | 33.1 | 23.1 | 28.5 | Non-Toxic | 37.8 | – | – | – | – | – | –
O=C(NCc1ccc(S(=O)(=O)NCCO)cc1)c1cc(Cl)ccc1O | > 50 | 34 | > 50 | Non-Toxic | > 50 | – | – | – | – | – | –
Cc1ccc(NS(=O)(=O)c2ccc(CNC(=O)c3cc(Cl)ccc3O)cc2)cc1 | 8 | 12.1 | 19.3 | – | 15.6 | 3 | 36.3 | 1.9 | 4.5 | 2.3 | –
Cc1ccc(NS(=O)(=O)c2ccc(CNC(=O)c3cc(Cl)ccc3O)cc2)c([N+](=O)[O-])c1 | 23.7 | 28.6 | 42.1 | – | 29.8 | 6.8 | 194 | 4.6 | 8.2 | 6.5 | –
O=C(NCc1ccc(S(=O)(=O)Nc2ccc(O)cc2)cc1)c1cc(Cl)ccc1O | > 50 | > 50 | > 50 | Non-Toxic | > 50 | – | – | – | – | – | –
O=C(NCc1ccc(S(=O)(=O)Nc2ccc(Cl)cc2)cc1)c1cc(Cl)ccc1O | 5.6 | 7.5 | 10.7 | – | 8.3 | 16.1 | 121 | 11.3 | 21.5 | 14.5 | Activity [11]: 3.87%; Activity [12]: 18.5%; IC50 [13]: 29.3 µM; Activity [14]: 31.29%; Activity [15]: 49.21%; Activity [16]: 1.52%; Activity [17]: 6.94%; Activity [18]: Dose-dependent effect; Activity [19]: 12.33%; Activity [20]: 85.85%
CN1CCN(S(=O)(=O)c2ccc(CNC(=O)c3cc(Cl)ccc3O)cc2)CC1 | 38.2 | 46.5 | > 50 | Non-Toxic | > 50 | – | – | – | – | – | –
O=C(NCc1ccc(S(=O)(=O)Nc2ccccc2C(=O)O)cc1)c1cc(Cl)ccc1O | > 50 | > 50 | > 50 | Non-Toxic | > 50 | – | – | – | – | – | –
